# Test results published in PubChem BioAssay AID804 (SRMLSC, 2007).
# Screen size: about 140,000 compounds; about 710 (0.51%) were called active. Many of the other results were omitted from the sample, so actives are more common in it than they were. Values without a mark were called inactive.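 The calls were made as follows: active = inhibition above a set limit, 3 SD over the mean compound inhibition (cut at about 44% in these data); inactive = the rest.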
# Experiment: BB579 yeast growth reduction, restrictive medium – S. cerevisiae, yeast lifespan-shortening project, primary screen (AID 804)
# Details: OD615, 48 h, at 10 µM, stronger effect = higher value
# Summary of the method: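 Assay system: S. cerevisiae DeaD strain BB579 yeast. Medium: CSMM-D restrictive synthetic medium containing dextrose (glucose). Times: 4 h cell preincubation, 48 h compound exposure, 30 °C humidified. Signal: OD615 turbidity measurement. Benchmarks: positive control amphotericin B 10 µg/mL.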
row,Compound,inhibition
1,COc1cc(OC)c(C(=O)Nc2ccccc2-c2ccccc2)cc1OC,-28.8%
2,O=C(Nc1nnc(C2CC2)s1)c1ccccn1,62% (active)
3,COC(=O)Cn1c(=NC(=O)c2cc(OC)c(OC)c(OC)c2)sc2cc(OC)ccc21,-32.8%
4,O=S(=O)(NCCc1ccncc1)c1ccccc1,-4.48%
5,Cc1cc(OCCCC(=O)NCCN2C(=O)S/C(=C\c3cccnc3)C2=O)ccc1Cl,-3.48%
6,O=C(Nc1cccc([N+](=O)[O-])c1)c1ccc2c(c1)OCO2,-10.3%
7,CCOC(=O)NN1C(=O)c2ccccc2NC1c1cccc(O)c1 (stereo unspecified),9.36%
8,Cc1ccc(NC(=O)c2cccs2)cc1S(=O)(=O)N(C)C,-35.7%
9,Cc1cc2oc(C(=O)Nc3c(C)n(C)n(-c4ccccc4)c3=O)c(C)c2cc1Cl,-44%
10,NC(N)=N/N=C/c1ccc(OCc2ccc(Cl)cc2Cl)cc1,99.3% (active)
11,CCOC(=O)NN1C(=O)c2ccccc2NC1c1ccccc1O (stereo unspecified),7.28%
12,O=C(Nc1ncccn1)c1cccs1,-21.9%
13,O=C(O)c1ccc(/C=N/NC(=O)c2ccc(Br)cc2)cc1,-28.3%
14,CCCCC1N2CC3([N+](=O)[O-])CN1CC([N+](=O)[O-])(C2)C3(C)C (stereo unspecified),-27.8%
15,CCOc1ccc(/C=N/NC(=O)C(C)Sc2ccccn2)cc1OCC (stereo unspecified),-33.6%
16,Oc1c(Cl)cc(Cl)c(Cl)c1Cc1c(O)c(Cl)cc(Cl)c1Cl,71.3% (active)
17,O=C(COC(=O)CSc1nnc(-c2ccc(Cl)cc2)o1)Nc1cc(Cl)cc(Cl)c1,-26.3%
18,COc1ccc(/C=C/C(=O)c2cc(Br)ccc(=O)c2O)cc1,96% (active)
19,COc1cc(NC(=O)c2ccccc2NS(=O)(=O)c2ccc(Cl)s2)cc(OC)c1,-5.4%
20,COc1cc(/C=C/C(=O)OCC(=O)Nc2cccc(Oc3ccccc3)c2)ccc1O,-29.9%
21,COc1ccc(NC(=S)NCc2cccs2)c(OC)c1,-22.6%
22,OC(CNCC1CCCO1)Cn1c2ccc(Br)cc2c2cc(Br)ccc21 (stereo unspecified),98.7% (active)
23,Cc1ccc(-c2nn(C(C)(C)C)c3ncnc(N)c23)cc1,81.2% (active)

row,Compound,inhibition
1,Cc1cc(Cl)ccc1NC(=S)N1CCC(C(N)=O)(N2CCCCC2)CC1,1.37%
2,COc1ccc(C(=O)C[n+]2ccc(C)cc2)cc1,-28.4%
3,Cc1c(Cl)cnc(NC(=O)COC(=O)c2ccc(S(=O)(=O)NCc3ccco3)cc2)c1Cl,-12.2%
4,CCOC(=O)C1CCN(C(=O)/C=C/c2cc(OC)c(OC)c(OC)c2)CC1,-12.6%
5,O=C1c2cccc3cc(Br)cc(c23)C(=O)N1Nc1ccccc1,-67.3%
6,Nc1c(C(=O)NCc2ccccc2)nnn1Cc1cccc(Cl)c1,-3.98%
7,O=C(COC(=O)/C=C/c1cn(-c2ccccc2)nc1-c1cccnc1)Nc1ccc(Cl)cc1Cl,-21.4%
8,Cc1ccc(OC(=O)CCC(=O)Nc2ccc(Br)cc2)cc1,3.42%
9,COc1ccc(CN2CN(C(C)C)CSC2=S)cc1,68.5% (active)
10,COc1ccc(/C=C/C(=O)c2ccc(OC)cc2O)cc1,-54.2%
11,S=C1SCN(CCN2CCOCC2)CN1Cc1ccccc1,39.7%
12,Cn1c(=O)c(Sc2ccc(Cl)cc2)c(O)c2ccccc21,-21.7%
13,Cc1ccc(N2C(=O)C(NC(=O)c3c(F)cccc3F)(C(F)(F)F)C3=C2CC(C)(C)CC3=O)cc1 (stereo unspecified),-1.52%
14,COCC(=O)Nc1cc(C(=O)OC)cc(C(=O)OC)c1,6.64%
15,Cc1cccc(NC(=O)Cn2c(=O)n(Cc3ccccc3)c(=O)c3c(C)c(C)sc32)c1,-27.1%
16,O=c1[nH]cnc2c1c(-c1ccccc1)cn2-c1ccc(F)cc1,-19.6%
17,NC1=C([N+](=O)[O-])C(c2ccccc2)C2=C(CCCC2=O)O1 (stereo unspecified),-44.3%
18,CCN(CC)CCn1c2ccc(Cl)cc2c2nc(C)sc21,-1.41%
19,COc1cccc(/C=N/Nc2ncc(C(F)(F)F)cc2Cl)c1O,64.1% (active)
20,CCOC(=O)c1sc(NC(=O)COc2ncnc3ccccc23)c(C(=O)OCC)c1C,-43.9%
21,CCC(=O)Nc1c(S(=O)(=O)c2ccccc2)c2nc3ccccc3nc2n1Cc1ccccc1,-16.3%
22,CCC(NC(=O)c1ccccc1NC(=O)c1ccccc1)C(=O)NNC(=O)CSc1nc2ccccc2o1 (stereo unspecified),-6.61%
23,O=C(C1CCCO1)N1CCN(C(=S)Nc2cccc(Cl)c2)CC1 (stereo unspecified),-3.25%

row,Compound,inhibition
1,COC(=O)c1ccccc1NC(=S)NC(=O)c1ccccc1F,-31.5%
2,CCC(=O)/C=C1\Sc2ccccc2N1CC,-18.9%
3,Cc1ncc(CC(=O)n2cc(C(=O)c3cc(Cl)ccc3O)cn2)s1,68.2% (active)
4,CCNC(=O)NC(=O)C(C)OC(=O)C1CCN(S(=O)(=O)c2ccccc2F)CC1 (stereo unspecified),6.21%
5,CCc1ccc2c(c1)C(c1ccc([N+](=O)[O-])cc1)=NNC(c1ccccc1)=N2,-23.5%
6,COc1cccc(NC(=S)N(CCc2c(C)[nH]c3ccccc23)Cc2ccco2)c1,-16.9%
7,O=C1OC(OC(=O)c2ccccc2Br)C(N2CCOCC2)=C1Cl (stereo unspecified),-32.6%
8,CCOC(=O)c1cnc(-c2ccccc2)nc1Oc1ccc(C)cc1,-3.41%
9,S=C(NCc1ccc(Cl)cc1)NC1CCCCC1,-27.3%
10,Cc1cc(/C=C2\SC(=Nc3ccc(N4CCOCC4)cc3)N(C)C2=O)c(C)n1-c1cccnc1,-7.27%
11,CCOc1cc(N2CCOCC2)c(OCC)cc1NC(=O)COc1cccc2cccnc12,67.1% (active)
12,Cc1cccc(NC(=S)NCc2ccc3[nH]c4c(c3c2)CCCC4)c1,15.9%
13,CCCc1ccc(OCC(=O)NNC(=S)NC(=O)c2ccco2)cc1,98.5% (active)
14,O=c1c(Cl)c(NCc2ccc(F)cc2Cl)cnn1C12CC3CC(CC(C3)C1)C2,-27.1%
15,CCS(=O)(=O)N1Cc2ccccc2CC1C(=O)Nc1nc2ccc(F)cc2s1 (stereo unspecified),-23%
16,COc1ccc(Cc2nnc(N/N=C/c3ccccc3O)[nH]c2=O)cc1OC,-57%
17,CN(Cc1ccccc1)C(=O)COC(=O)c1ccccc1Nc1ccccc1,-8.71%
18,COc1ccc(CCNC(=O)CSc2nc(-c3ccc(OC)c(OC)c3)ccc2C#N)cc1,-21.2%
19,Cc1ccc(C(=O)Nc2sc(Cc3ccc4c(c3)OCO4)c(C)c2C(N)=O)cc1,-10.9%
20,CCOC(=O)N1CCN(C(=O)c2cc3c(ccc4ccccc43)oc2=O)CC1,4.59%
21,COC(=O)c1sc2ncccc2c1OCc1ccc(Cl)cc1Cl,-44.1%
22,Nc1nc(SCC(=O)NN(c2ccccc2)c2ccccc2)n[nH]1,-6.56%
23,Cc1nn(Cc2ccccc2)c(C)c1C(=O)NCCN1C(=O)S/C(=C\c2ccc(F)cc2)C1=O,-32.9%

row,Compound,inhibition
1,Cc1nc2ccc(C(=O)O)cc2[nH]1,44.4% (active)
2,Cc1ccc(S(=O)(=O)N(C)C)cc1NC(=O)/C=C/c1cccs1,-48%
3,COc1ccc(NC(=O)Nc2ccc3nc(C)c(C)nc3c2)cc1,-50.2%
4,COc1ccc2nc(SCc3ccccc3)nc(C)c2c1,-34.5%
5,COc1ccccc1CN(C)C(=O)C1(c2ccc(Cl)cc2)CC1,-2.98%
6,O=C(NC(Nc1nc2ccc([N+](=O)[O-])cc2s1)(C(F)(F)F)C(F)(F)F)c1ccccc1,77.5% (active)
7,CCOC(=O)c1nn(-c2ccccc2F)c2nc(Nc3ccccc3)cc(=O)n12,-45.6%
8,CCN(CC)c1ccc(S(=O)(=O)N2CCOCC2)cc1NC(=O)CSc1cccc[n+]1[O-],89% (active)
9,Cc1ccc(OCCOCCOc2ccc(Br)cc2/C=N\NC(=O)c2ccncc2)cc1,-32.5%
10,Cc1c(Cl)c([N+](=O)[O-])nn1CCCC(=O)Nc1cc(Cl)ccc1Cl,2.39%
11,CC(OC(=O)CNS(=O)(=O)/C=C/c1ccccc1)C(=O)Nc1ccc(S(=O)(=O)N2CCCC2)cc1 (stereo unspecified),-25.4%
12,CCN1/C(=C/c2ccc3ccc(C)cc3[n+]2CC)Sc2ccccc21,82.5% (active)
13,O=C(CCc1nc2ccccc2c(=O)[nH]1)OCC(=O)c1cccc(Cl)c1,-13.4%
14,CC1=C[C@H]2Cc3cc(C)cc(C)c3S(=O)(=O)[C@@H]2C=C1,-12.4%
15,COc1ccc(C(=O)O/N=C(\N)Cc2ccc(Cl)cc2Cl)cc1OC,-25.8%
16,CC(C)n1c(O)c(N=Nc2ccccn2)c2ccccc21,-16.1%
17,CCN=C1S/C(=C\c2cc(Br)ccc2OCC(=O)OCC)C(=O)N1CC,-14.3%
18,O=C(Nc1ccc([N+](=O)[O-])cc1)C1(c2ccccc2)CCOCC1,-16.4%
19,Oc1c(CN2CCN(c3ccc(F)cc3)CC2)cc(Cl)c2cccnc12,99.3% (active)
20,CC(C)(C)C1CCC(=NNC(=O)c2cc(-c3ccccc3)n[nH]2)CC1 (stereo unspecified),-16.9%
21,Cc1ccc(CCC(=O)Nc2ncc(Cc3cc(Cl)ccc3Cl)s2)o1,-66.6%
22,O=C(CC(O)(C(F)(F)F)C(F)(F)F)Nc1ccc(Cl)c(Cl)c1,80.1% (active)
